Test results reported in ChEMBL document CHEMBL3877293, “Synthesis and Antineoplastic Evaluation of Novel Unsymmetrical 1,3,4-Oxadiazoles” (J Med Chem, 2016).
The source made the active and inactive calls. The calls are words filed in the database; no cut-off is given here.

Columns and labels:
[1] = Antiproliferative activity against human NB-1 cells after 72 hrs by XTT assay; assay type: cell-based; conditions: NB1, 72 h
In short: (§1)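 Cells plated at 1500–2000 per well by doubling time, treated after 24 h with a concentration series in six triplicate wells, and incubated 72 h without a medium change. XTT reagent was then added for 4 h at 37 °C and absorbance read at 490 nm. IC50 is the concentration halving absorbance versus untreated cells. Experiments run in triplicate.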

[2] = Cell cycle arrest in human RD cells assessed as G2/M phase accumulation at 1 uM after 24 hrs by propidium iodide staining based flow cytometry (reference value: 28.9 +/- 1.93%); assay type: functional
[3] = Cell cycle arrest in human NB1 hTERT cells assessed as G1 phase accumulation at 1 uM after 24 hrs by propidium iodide staining based flow cytometry (reference value: 52.3%); assay type: functional
[4] = Cell cycle arrest in human A549 cells assessed as subG1 phase accumulation at 1 uM after 24 hrs by propidium iodide staining based flow cytometry relative to DMSO control; assay type: functional
[5] = Cell cycle arrest in human SK-N-AS cells assessed as G2/M phase accumulation at 1 uM after 24 hrs by propidium iodide staining based flow cytometry (reference value: 25.2 +/- 1.32%); assay type: functional
[6] = Cell cycle arrest in human LAN1 cells assessed as G1 phase accumulation at 1 uM after 24 hrs by propidium iodide staining based flow cytometry (reference value: 60.3 +/- 1.82%); assay type: functional
[7] = Disruption of beta-tubulin network in human MCF7 cells assessed as uneven distribution around nuclei at 1 uM after 24 hrs by DAPI staining based immunofluorescence microscopic analysis; assay type: cell-based
In short: (§2)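 Cells seeded on glass coverslips (1 x 10^5/well), treated 24 h, fixed in 4% paraformaldehyde 15 min, permeabilized with 0.5% Triton X-100, blocked in 5% BSA/PBS, stained overnight at 4 °C with anti-β-tubulin (1:200) then fluorescent secondary antibody; nuclei counterstained with DAPI; microtubule organization and nuclear morphology examined by fluorescence microscopy.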

[8] = Cell cycle arrest in human PC3 cells assessed as S phase accumulation at 1 uM after 24 hrs by propidium iodide staining based flow cytometry (reference value: 6.2 +/- 0.94%); assay type: functional; conditions: PC-3
[9] = Cell cycle arrest in human NB1 hTERT cells assessed as G1 phase accumulation at 1 uM after 48 hrs by propidium iodide staining based flow cytometry (reference value: 62.5%); assay type: functional
HeLa [10] = experiment: Antiproliferative activity against human HeLa cells at 2 uM after 72 hrs by XTT assay; assay type: functional, cell-based
[11] = Antiproliferative activity against human PC3 cells after 72 hrs by XTT assay; assay type: functional, cell-based; conditions: PC-3, 72 h; in short: as §1
[12] = Cell cycle arrest in human T98G cells assessed as G2/M phase accumulation at 1 uM after 24 hrs by propidium iodide staining based flow cytometry (reference value: 8.8 +/- 0.93%); assay type: functional
[13] = Cell cycle arrest in human NCI-H1299 cells assessed as S phase accumulation at 1 uM after 24 hrs by propidium iodide staining based flow cytometry (reference value: 16.4 +/- 1.76%); assay type: functional
MCF7 = experiment: Disruption of beta-tubulin network in human MCF7 cells assessed as induction of micronucleated cells at 1 uM after 24 hrs by DAPI staining based immunofluorescence microscopic analysis; assay type: cell-based; in short: as §2
[14] = Cell cycle arrest in human NB1 hTERT cells assessed as S phase accumulation at 1 uM after 72 hrs by propidium iodide staining based flow cytometry (reference value: 3.6%); assay type: functional
[15] = Antiproliferative activity against human HeLa cells after 72 hrs by XTT assay; assay type: functional, cell-based; in short: as §1
[16] = Induction of apoptosis in human NB-1 cells assessed as live cells at 5 uM after 72 hrs by Annexin-V FITC/propidium iodide staining based flow cytometry (reference value: 93.3%); assay type: cell-based, NB1; conditions: read-out: Activity
[17] = Cell cycle arrest in human A549 cells assessed as G2/M phase accumulation at 1 uM after 24 hrs by propidium iodide staining based flow cytometry (reference value: 27 +/- 1.32%); assay type: functional
[18] = Cell cycle arrest in human NB-1 cells assessed as G1 phase accumulation at 1 uM after 24 hrs by propidium iodide staining based flow cytometry (reference value: 75%); conditions: nb1, 24 h
[19] = Antiproliferative activity against human SH-SY5Y cells after 72 hrs by XTT assay; assay type: functional, cell-based; in short: as §1
[20] = Cell cycle arrest in human RD cells assessed as G1 phase accumulation at 1 uM after 24 hrs by propidium iodide staining based flow cytometry (reference value: 56.7 +/- 1.48%); assay type: functional
A549 [21] = experiment: Induction of apoptosis in human A549 cells assessed as necrotic cells at 5 uM after 72 hrs by Annexin-V FITC/propidium iodide staining based flow cytometry (reference value: 1.6%); assay type: functional
A549 [22] = experiment: Induction of apoptosis in human A549 cells assessed as live cells at 5 uM after 72 hrs by Annexin-V FITC/propidium iodide staining based flow cytometry (reference value: 91.9%); assay type: functional
[23] = Antiproliferative activity against human T98G cells after 72 hrs by XTT assay; assay type: functional, cell-based; in short: as §1
[24] = Antiproliferative activity against human MCF7 cells after 72 hrs by XTT assay; assay type: functional, cell-based; conditions: MCF7, 72 h; in short: as §1
[25] = Cell cycle arrest in human NCI-H1299 cells assessed as S phase accumulation at 1 uM after 48 hrs by propidium iodide staining based flow cytometry (reference value: 7.2%); assay type: functional
[26] = Cell cycle arrest in human HeLa cells assessed as G1 phase accumulation at 1 uM after 8 hrs by propidium iodide staining based flow cytometry (reference value: 62.7%); assay type: functional
[27] = Induction of apoptosis in human NB-1 cells assessed as early apoptotic cells at 5 uM after 72 hrs by Annexin-V FITC/propidium iodide staining based flow cytometry (reference value: 3.2%); assay type: cell-based; conditions: nb1, 72 h
HeLa [28] = experiment: Induction of apoptosis in human HeLa cells assessed as necrotic cells at 5 uM after 48 hrs by Annexin-V FITC/propidium iodide staining based flow cytometry (reference value: 2.3%); assay type: functional
[29] = Cell cycle arrest in human NB1 hTERT cells assessed as S phase accumulation at 1 uM after 48 hrs by propidium iodide staining based flow cytometry (reference value: 10.3%); assay type: functional
[30] = Cell cycle arrest in human Kelly cells assessed as subG1 phase accumulation at 1 uM after 24 hrs by propidium iodide staining based flow cytometry relative to DMSO control; assay type: functional
[31] = Cell cycle arrest in human SH-SY5Y cells assessed as S phase accumulation at 1 uM after 24 hrs by propidium iodide staining based flow cytometry (reference value: 14.3 +/- 1.52%); assay type: functional
[32] = Cell cycle arrest in human SH-SY5Y cells assessed as subG1 phase accumulation at 1 uM after 24 hrs by propidium iodide staining based flow cytometry relative to DMSO control; assay type: functional
[33] = Cell cycle arrest in human RD cells assessed as subG1 phase accumulation at 1 uM after 24 hrs by propidium iodide staining based flow cytometry relative to DMSO control; assay type: functional
[34] = Cell cycle arrest in human RD cells assessed as S phase accumulation at 1 uM after 24 hrs by propidium iodide staining based flow cytometry (reference value: 14.4 +/- 0.92%); assay type: functional

With `Cc1[nH]c2c(c1-c1nnc(-c3ccccc3)o1)Cc1ccccc1-2` the IC50 [1] was 1300 nM, the Activity [2] was 46.4% and the Activity [3] was 58.8%. The Activity [4] was 13.8%, the Activity [5] was 73% and the Activity [6] was 11.8%. The Activity [7] was “Active”, the Activity [8] was 4.7% and the Activity [9] was 41.1%. The Activity (HeLa [10]) was “Active”, the IC50 [11] was 670 nM and the Activity [12] was 65.9%. For the same compound, the Activity [13] was 7.6%, the Activity (MCF7) was “Active” and the Activity [14] was 8.3%. The IC50 [15] was 50 nM, the viability at 72 h, 5 µM [16] was 86.6% and the Activity [17] was 65.3%. It also gave an Activity [18] of 73%, an IC50 [19] of 70 nM and an Activity [20] of 36.9%. For the same compound, the Activity (A549 [21]) was 4.6%, the Activity (A549 [22]) was 42.7% and the IC50 [23] was 60 nM. For the same compound, the IC50 [24] was 1700 nM, the Activity [25] was 9.7% and the Activity [26] was 32.5%. For the same compound, the Activity [27] was 4.2%, the Activity (HeLa [28]) was 4.3% and the Activity [29] was 10.9%. It also gave an Activity [30] of 13.4%, an Activity [31] of 15.6% and an Activity [32] of 15.7%. The Activity [33] was 6.1% and the Activity [34] was 10.6%.
